Measured values published in ChEMBL document CHEMBL1136006, “New PET imaging agent for the serotonin transporter: [(18)F]ACF (2-[(2-amino-4-chloro-5-fluorophenyl)thio]-N,N-dimethyl-benzenmethanamine)” (J Med Chem, 2002).

Tests used:
Rattus norvegicus [1] = species: Rattus norvegicus; experiment: Ratio of regional brain distribution of [18F]-ACF radiolabeled compound in rat remainder to that of cerebellum after 240 min; assay type: ADME, organism-based; settings: in vivo, 4 h
Procedure, shortened: (§1)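 Rats (three per group) under ether anesthesia got 30 μCi tracer in 0.2 mL saline into the femoral vein and were killed by cardiac excision at the stated time. Cortex, striatum, hippocampus, cerebellum, hypothalamus and the rest of brain were dissected, weighed and gamma counted. %dose/g was taken against counts of a diluted initial dose. Regional ratios are each region's %dose/g over cerebellum's. Mean ± SD.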

Rattus norvegicus [2] = species: Rattus norvegicus; experiment: Ratio of regional brain distribution of [18F]ACF radiolabeled compound in rat remainder to that of cerebellum after 60 min; assay type: ADME, organism-based; settings: in vivo, 1 h; procedure, shortened: as §1
Rattus norvegicus [3] = experiment: Ratio of effect of pretreatment with methylphenidate with a dose of 2 mg/kg (i.v.) on specific binding of [18F]ACF in rat brain cortex to that of cerebellum; assay type: ADME, organism-based; design: dose 2 mg/kg, route intravenous; settings: in vivo, iv
Procedure, shortened: (§2)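 Rats (three per point) pretreated iv with competing drug at 2 mg/kg or saline (control) 5 min before iv [18F]ACF (50 μCi). At 1 h post tracer, brain regions (cortex, striatum, hippocampus, cerebellum, hypothalamus, remainder) dissected, weighed, counted as % dose/g and expressed as ratio to cerebellum. Average ± SD; ANOVA with Dunnett's test vs saline controls, p < 0.05.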

Rattus norvegicus [4] = species: Rattus norvegicus; experiment: Organ distribution of [18F]ACF radiolabeled compound in rat kidney after 120 min; assay type: ADME, organism-based; settings: in vivo, 2 h
Procedure, shortened: (§3)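 Rats, three per time point, under ether anesthesia; 30 μCi tracer in 0.2 mL saline injected into femoral vein. Sacrificed by cardiac excision under ether at 2, 30, 60, 120 or 240 min. Organs removed, weighed and counted; % dose/organ calculated against counts of 1% of initial dose counted at the same time. Average of three rats ± SD.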

Rattus norvegicus [5] = species: Rattus norvegicus; experiment: Organ distribution of [18F]ACF radiolabeled compound in rat lung after 120 min; assay type: ADME, organism-based; settings: in vivo, 2 h; procedure, shortened: as §3
Rattus norvegicus [6] = species: Rattus norvegicus; experiment: Regional brain distribution of [18F]-ACF radiolabeled compound in rat hypothalamus after 240 min; assay type: ADME, organism-based; settings: in vivo, 4 h; procedure, shortened: as §1
Rattus norvegicus [7] = species: Rattus norvegicus; experiment: Ratio of regional brain distribution of [18F]ACF radiolabeled compound in rat cerebellum to that of cerebellum after 240 min; assay type: ADME, organism-based; settings: in vivo, 4 h; procedure, shortened: as §1
Rattus norvegicus [8] = species: Rattus norvegicus; experiment: Organ distribution of [18F]-ACF radiolabeled compound in rat lung after 2 min; assay type: ADME, organism-based; settings: in vivo
Procedure, shortened: (§4)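 Under ether anesthesia, 30 μCi no-carrier-added tracer in 0.2 mL saline injected into the femoral vein. Rats killed by cardiac excision at the stated time. Organs were removed, weighed and counted; % dose/organ was calculated against counts of a 1% initial-dose standard. Three rats per time, average ± SD.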

Rattus norvegicus [9] = experiment: Ratio of effect of pretreatment with (+)-McN5652 with a dose of 2 mg/kg (i.v.) on specific binding of [18F]ACF in rat brain cerebellum to that of cerebellum; assay type: ADME, organism-based; design: dose 2 mg/kg, route intravenous; settings: in vivo, iv; procedure, shortened: as §2
Rattus norvegicus [10] = species: Rattus norvegicus; experiment: Organ distribution of [18F]-ACF radiolabeled compound in rat brain after 60 min; assay type: ADME, organism-based; settings: in vivo, 1 h; procedure, shortened: as §4
Rattus norvegicus [11] = species: Rattus norvegicus; experiment: Organ distribution of [18F]ACF radiolabeled compound in rat liver after 2 min; assay type: ADME, organism-based; settings: in vivo; procedure, shortened: as §3
Rattus norvegicus [12] = species: Rattus norvegicus; experiment: Regional brain distribution of [18F]ACF radiolabeled compound in rat cerebellum after 30 min; assay type: ADME, organism-based; settings: in vivo, 0.5 h; procedure, shortened: as §1
Rattus norvegicus [13] = species: Rattus norvegicus; experiment: Ratio of regional brain distribution of [18F]ACF radiolabeled compound in rat striatum to that of cerebellum after 60 min; assay type: ADME, organism-based; settings: in vivo, 1 h; procedure, shortened: as §1
Rattus norvegicus [14] = species: Rattus norvegicus; experiment: Organ distribution of [18F]ACF radiolabeled compound in rat blood after 240 min; assay type: ADME, organism-based; settings: in vivo, 4 h; procedure, shortened: as §3
Rattus norvegicus [15] = experiment: Effect of pretreatment with methylphenidate with a dose of 2 mg/kg (i.v.) on specific binding of [18F]-ACF in rat brain remainder; assay type: ADME, organism-based; design: dose 2 mg/kg, route intravenous; settings: in vivo, iv
Procedure, shortened: (§5)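 Rats pretreated iv with drug (2 mg/kg) or saline 5 min before iv [18F]ACF (50 μCi). Sacrificed 1 h after tracer. Brain regions were dissected, weighed and counted, and % dose/g was calculated against a diluted initial dose. Drug-treated rats were compared with saline controls by ANOVA/Dunnett's test (p<0.05). Three rats per point, average ± SD.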

Rattus norvegicus [16] = experiment: Ratio of effect of pretreatment with (+)-McN5652 with a dose of 2 mg/kg (i.v.) on specific binding of [18F]-ACF in rat brain hippocampus to that of cerebellum; assay type: ADME, organism-based; design: dose 2 mg/kg, route intravenous; settings: in vivo, iv; procedure, shortened: as §2
Rattus norvegicus [17] = species: Rattus norvegicus; experiment: Organ distribution of [18F]-ACF radiolabeled compound in rat bone after 30 min; assay type: ADME, organism-based, Bone element; settings: in vivo, 0.5 h; procedure, shortened: as §4
Rattus norvegicus [18] = species: Rattus norvegicus; experiment: Ratio of regional brain distribution of [18F]ACF radiolabeled compound in rat cortex to that of cerebellum after 30 min; assay type: ADME, organism-based; settings: in vivo, 0.5 h; procedure, shortened: as §1
Rattus norvegicus [19] = species: Rattus norvegicus; experiment: Ratio of regional brain distribution of [18F]-ACF radiolabeled compound in rat hypothalamus to that of cerebellum after 2 min; assay type: ADME, organism-based; settings: in vivo; procedure, shortened: as §1
Rattus norvegicus [20] = experiment: Ratio of effect of pretreatment with nisoxatine with a dose of 2 mg/kg (i.v.) on specific binding of [18F]ACF in rat brain cerebellum to that of cerebellum; assay type: ADME, organism-based; design: dose 2 mg/kg, route intravenous; settings: in vivo, iv; procedure, shortened: as §2
Rattus norvegicus [21] = species: Rattus norvegicus; experiment: Regional brain distribution of [18F]-ACF radiolabeled compound in rat striatum after 2 min; assay type: ADME, organism-based; settings: in vivo; procedure, shortened: as §1
Rattus norvegicus [22] = species: Rattus norvegicus; experiment: Regional brain distribution of [18F]ACF radiolabeled compound in rat remainder (rest of brain) after 2 min; assay type: ADME, organism-based; settings: in vivo; procedure, shortened: as §1
Rattus norvegicus [23] = species: Rattus norvegicus; experiment: Organ distribution of [18F]-ACF radiolabeled compound in rat skin after 60 min; assay type: ADME, organism-based; settings: in vivo, 1 h; procedure, shortened: as §4
Rattus norvegicus [24] = species: Rattus norvegicus; experiment: Regional brain distribution of [18F]ACF radiolabeled compound in rat hippocampus after 120 min; assay type: ADME, organism-based; settings: in vivo, 2 h; procedure, shortened: as §1
Rattus norvegicus [25] = species: Rattus norvegicus; experiment: Organ distribution of [18F]ACF radiolabeled compound in rat heart after 120 min; assay type: ADME, organism-based; settings: in vivo, 2 h; procedure, shortened: as §3
Rattus norvegicus [26] = species: Rattus norvegicus; experiment: Organ distribution of [18F]-ACF radiolabeled compound in rat heart after 30 min; assay type: ADME, organism-based; settings: in vivo, 0.5 h; procedure, shortened: as §4
Rattus norvegicus [27] = species: Rattus norvegicus; experiment: Organ distribution of [18F]-ACF radiolabeled compound in rat spleen after 60 min; assay type: ADME, organism-based; settings: in vivo, 1 h; procedure, shortened: as §3
Rattus norvegicus [28] = species: Rattus norvegicus; experiment: Ratio of regional brain distribution of [18F]-ACF radiolabeled compound in rat hippocampus to that of cerebellum after 240 min; assay type: ADME, organism-based; settings: in vivo, 4 h
Procedure, shortened: (§6)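 Rats, three per time point, given 30 μCi tracer in 0.2 mL saline into femoral vein under ether anesthesia; killed at 2, 30, 60, 120 or 240 min. Cortex, striatum, hippocampus, cerebellum, hypothalamus and rest of brain dissected, weighed, counted; % dose/g against diluted initial dose, then each region divided by cerebellum. Average of three rats ± SD.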

Rattus norvegicus [29] = species: Rattus norvegicus; experiment: Organ distribution of [18F]-ACF radiolabeled compound in rat lung after 60 min; assay type: ADME, organism-based; settings: in vivo, 1 h; procedure, shortened: as §4
Rattus norvegicus [30] = experiment: Ratio of effect of pretreatment with nisoxatine with a dose of 2 mg/kg (i.v.) on specific binding of [18F]ACF in rat brain striatum to that of cerebellum; assay type: ADME, organism-based; design: dose 2 mg/kg, route intravenous; settings: in vivo, iv; procedure, shortened: as §2
Rattus norvegicus [31] = species: Rattus norvegicus; experiment: Ratio of regional brain distribution of [18F]-ACF radiolabeled compound in rat cerebellum to that of cerebellum after 120 min; assay type: ADME, organism-based; settings: in vivo, 2 h; procedure, shortened: as §6
Rattus norvegicus [32] = species: Rattus norvegicus; experiment: Organ distribution of [18F]ACF radiolabeled compound in rat bone after 2 min; assay type: ADME, organism-based, Bone element; settings: in vivo; procedure, shortened: as §3
Rattus norvegicus [33] = species: Rattus norvegicus; experiment: Regional brain distribution of [18F]ACF radiolabeled compound in rat striatum after 30 min; assay type: ADME, organism-based; settings: in vivo, 0.5 h
Procedure, shortened: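 Rats, three per group, under ether anaesthesia, given 30 μCi no-carrier-added tracer in 0.2 mL saline into the femoral vein. They were killed at the stated time by cardiac excision under ether. Striatum and other brain regions were dissected, weighed and counted. %dose/g was calculated against counts of 1% of the injected dose, as mean ± SD of three rats.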

Rattus norvegicus [34] = species: Rattus norvegicus; experiment: Ratio of regional brain distribution of [18F]ACF radiolabeled compound in rat striatum to that of cerebellum after 2 min; assay type: ADME, organism-based; settings: in vivo; procedure, shortened: as §1
Rattus norvegicus [35] = experiment: Effect of pretreatment with (+)-McN5652 with a dose of 2 mg/kg (i.v.) on specific binding of [18F]ACF in rat brain striatum; assay type: ADME, organism-based; design: dose 2 mg/kg, route intravenous; settings: in vivo, iv; procedure, shortened: as §5

Ratio (Rattus norvegicus [1]): 1.58
Ratio (Rattus norvegicus [2]): 2.56
Ratio (Rattus norvegicus [3]): 2.02
Dose/g (Rattus norvegicus [4]): 0.78 % dose/organ
Dose/g (Rattus norvegicus [5]): 0.32 % dose/organ
Dose/g (Rattus norvegicus [6]): 0.05%
Ratio (Rattus norvegicus [7]): 1
Dose/g (Rattus norvegicus [8]): 14.9 % dose/organ
Ratio (Rattus norvegicus [9]): 1
Dose/g (Rattus norvegicus [10]): 0.69 % dose/organ
Dose/g (Rattus norvegicus [11]): 9.41 % dose/organ
Dose/g (Rattus norvegicus [12]): 0.37%
Ratio (Rattus norvegicus [13]): 2.88
Dose/g (Rattus norvegicus [14]): 2.33 % dose/organ
Dose/g (Rattus norvegicus [15]): 0.38%
Ratio (Rattus norvegicus [16]): 1.93
Dose/g (Rattus norvegicus [17]): 0.04 % dose/organ
Ratio (Rattus norvegicus [18]): 1.69
Ratio (Rattus norvegicus [19]): 1.37
Ratio (Rattus norvegicus [20]): 1
Dose/g (Rattus norvegicus [21]): 1.78%
Dose/g (Rattus norvegicus [22]): 1.69%
Dose/g (Rattus norvegicus [23]): 5.97 % dose/organ
Dose/g (Rattus norvegicus [24]): 0.14%
Dose/g (Rattus norvegicus [25]): 0.06 % dose/organ
Dose/g (Rattus norvegicus [26]): 0.18 % dose/organ
Dose/g (Rattus norvegicus [27]): 0.13 % dose/organ
Ratio (Rattus norvegicus [28]): 1.99
Dose/g (Rattus norvegicus [29]): 0.73 % dose/organ
Ratio (Rattus norvegicus [30]): 2.5
Ratio (Rattus norvegicus [31]): 1
Dose/g (Rattus norvegicus [32]): 0.01 % dose/organ
Dose/g (Rattus norvegicus [33]): 0.76%
Ratio (Rattus norvegicus [34]): 1.41
Dose/g (Rattus norvegicus [35]): 0.25%
SMILES: CN(C)Cc1ccccc1Sc1cc(F)c(Cl)cc1N
